In ChEMBL document CHEMBL4725241, “Discovery of BMS-986235/LAR-1219: A Potent Formyl Peptide Receptor 2 (FPR2) Selective Agonist for the Prevention of Heart Failure” (J Med Chem, 2020):
Activity calls are given as the source filed them. The calls are words filed in the database; no cut-off is given here.

Columns and labels:
[1] = Clearance in dog liver microsome at 0.1 umol/l and measured for 60 mins by LC-MS/MS analysis; type: ADME, Canis lupus familiaris; details: microsomes, 1 h, 0.1 µM, dose 0.1 µmol/L
How it was run: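 Liver microsomes (1 mg protein/mL final) with an NADPH regenerating system were preincubated 5 min at 37°C, then given 0.1 µmol/L compound. Samples were taken at 0-60 min, quenched in methanol/acetonitrile with internal standard, and analysed by LC-MS/MS. Runs were in triplicate. kel came from 5-30 min points. CLint = kel/protein concentration (mL/min/mg protein).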

[2] = Total clearance in cynomolgus monkey at 1 mg/kg, iv by LC-MS/MS analysis; type: ADME, organism-based, Macaca fascicularis; details: in vivo
How it was run: (§1)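 Male animals received intravenous solution in DMSO/PEG400/saline (5/47.5/47.5). EDTA plasma was extracted with methanol/acetonitrile (1:1) plus internal standard and quantified by LC-MS/MS. AUC0-inf was calculated by the trapezoidal rule with terminal-phase kel extrapolation.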

CHO = assay: Selectivity ratio of agonist activity at human FPR1 expressed in CHO cells to agonist activity at human FPR2 expressed in CHO cells; type: cell-based
How it was run: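 Ratio of FPR1 to FPR2 EC50 from the CHO-cell forskolin/IBMX cAMP HTRF assay, 30 min at room temperature, 4-parameter logistic fit.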

[3] = biological target: T1, N-formyl peptide receptor 2 (Homo sapiens, UniProt P25090); assay: Agonist activity at human FPR2 expressed in CHO-K1 cells assessed as stimulation of beta-arrestin recruitment; type: cell-based
T1 sequence (P25090 whole entry): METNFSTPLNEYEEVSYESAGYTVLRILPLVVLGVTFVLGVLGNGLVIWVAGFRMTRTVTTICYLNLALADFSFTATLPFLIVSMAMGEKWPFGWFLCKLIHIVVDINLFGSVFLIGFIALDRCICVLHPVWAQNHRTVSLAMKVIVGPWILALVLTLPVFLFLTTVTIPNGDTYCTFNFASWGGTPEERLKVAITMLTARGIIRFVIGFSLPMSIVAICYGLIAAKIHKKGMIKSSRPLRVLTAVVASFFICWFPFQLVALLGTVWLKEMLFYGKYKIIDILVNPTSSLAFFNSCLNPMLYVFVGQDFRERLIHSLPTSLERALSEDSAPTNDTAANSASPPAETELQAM

[4] = AUC (0 to infinity) in Crl:CD(SD) rat at 1 mg/kg, po by LC-MS/MS analysis; type: ADME, organism-based; design: time infinity, route oral, dose 1 mg/kg; details: in vivo
How it was run: (§2)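 Male animals dosed orally with a suspension in 0.5% MC. Blood was taken into EDTA 2K capillaries and plasma was stored frozen. Plasma was mixed with methanol/acetonitrile (1:1) plus internal standard, centrifuged, and drug was measured by LC-MS/MS. AUC0-inf was obtained by the trapezoidal rule, extrapolated with kel from the terminal phase. t1/2 = ln2/kel.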

[5] = Oral bioavailability in Beagle dog at 1 mg/kg by LC-MS/MS analysis; type: ADME, organism-based, Canis lupus familiaris; details: in vivo
Mus musculus = assay: Cardioprotective activity in C57BL/6 mouse model of LAD coronary artery ligation-induced myocardial infarction assessed as reduction in heart weight at 0.3 mg/kg, po and measured after 28 days; type: functional, organism-based; details: time 28.0 day
How it was run: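 Male C57BL/6 mice (10-12 weeks) underwent permanent LAD ligation under ketamine/xylazine, with shams having an untightened suture. Compound (0.3 mg/kg/d) or vehicle was given by oral gavage once daily (5 mL/kg) from post-MI day 4 for 24 days. Endpoints were taken at 28 days post-MI; scar length was quantified from LV cross sections.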

[6] = Half life in BALB/cCrSlc mouse at 1 mg/kg, po by LC-MS/MS analysis; type: ADME, organism-based; details: in vivo; how it was run: as §2
[7] = Total clearance in Crl:CD(SD) rat at 1 mg/kg, iv by LC-MS/MS analysis; type: ADME, organism-based; details: in vivo; how it was run: as §1
[8] = Clearance in dog hepatocytes at 0.1 umol/l and measured for 6 hrs by LC-MS/MS analysis; type: ADME, cell-based, Canis lupus familiaris, Hepatocyte; details: dose 0.1 µmol/L, read-out: CLH
How it was run: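 Hepatocytes (1 × 10⁶ cells/mL) in modified Krebs–Henseleit buffer were preincubated 5 min at 37°C, then given 0.1 µmol/L compound. Samples were taken at 0, 1, 2, 4 and 6 h and analysed by LC-MS/MS, in duplicate. kel came from 0-2 h points. CLint was scaled by hepatocellularity and liver weight (mL/min/kg).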

[9] = biological target: T1, N-formyl peptide receptor 2; assay: Agonist activity at human FPR2 expressed in HEK 293 cells co-expressing Galpha15 measured every 1.5 sec for 80 sec by Fluo-4 NW staining based scanning fluorometric method; type: cell-based, HEK293
How it was run: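 HEK293 cells were transiently co-transfected with FPR plus Gα15 (Lipofectamine 2000), then reseeded after 24 h on poly-D-lysine plates and grown one more day. Cells were loaded with Fluo-4 NW for 45 min at 37°C. Compound was added and fluorescence (ex 485/em 525 nm) read for 80 s at 1.5 s intervals. Response = maximal peak minus basal.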

[10] = Oral bioavailability in Crl:CD(SD) rat at 1 mg/kg by LC-MS/MS analysis; type: ADME, organism-based; details: in vivo
How it was run: (§3)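 Oral bioavailability = (AUC0-inf,po/dose po)/(AUC0-inf,iv/dose iv) × 100. Oral dosing used a 0.5% MC suspension. IV dosing used a DMSO/PEG400/saline (5/47.5/47.5) solution, with CD1(ICR) mice for the iv arm. Plasma drug levels were measured by LC-MS/MS after methanol/acetonitrile extraction with internal standard.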

[11] = Total clearance in Beagle dog at 1 mg/kg, iv by LC-MS/MS analysis; type: ADME, organism-based, Canis lupus familiaris; details: in vivo; how it was run: as §1
[12] = Oral bioavailability in BALB/cCrSlc mouse at 1 mg/kg by LC-MS/MS analysis; type: ADME, organism-based; details: in vivo; how it was run: as §3
fMet-Leu-Phe receptor = biological target: T2, fMet-Leu-Phe receptor (Homo sapiens, UniProt P21462); assay: Agonist activity at human FPR1 expressed in CHO cells assessed as reduction cAMP accumulation incubated for 1 hr by TR-FRET assay; type: functional, cell-based
T2 sequence (P21462 whole entry): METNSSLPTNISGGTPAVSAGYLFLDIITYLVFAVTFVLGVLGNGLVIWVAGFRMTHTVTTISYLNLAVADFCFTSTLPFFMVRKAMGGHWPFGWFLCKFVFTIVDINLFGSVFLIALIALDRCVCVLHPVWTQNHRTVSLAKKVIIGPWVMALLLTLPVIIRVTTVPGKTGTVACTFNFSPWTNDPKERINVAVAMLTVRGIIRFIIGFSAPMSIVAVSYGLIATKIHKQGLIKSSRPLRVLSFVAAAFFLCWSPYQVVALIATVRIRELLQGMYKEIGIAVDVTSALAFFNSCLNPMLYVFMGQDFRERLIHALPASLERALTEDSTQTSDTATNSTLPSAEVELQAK
How it was run: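 CHO cells overexpressing the receptor were used, 2,000 hFPR2 or 4,000 hFPR1 cells/well. Cells were incubated 30 min at room temperature with compound (1.7 nM-100 µM, 1% DMSO), IBMX 200 µM and forskolin (5 µM for FPR2, 10 µM for FPR1) in DPBS/0.1% BSA. cAMP was read by HTRF after 1 h lysis against a standard curve. Data were fitted to a 4-parameter logistic, average of ≥2 occasions.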

[13] = In vivo […] in mouse assessed as reduction in LPS-induced neutrophil infiltration in BALF cells at 1 mg/kg, po relative to control; type: functional
How it was run: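 Mice were given LPS and dosed orally at 1 mg/kg. Neutrophils in BALF were counted, and percent inhibition was calculated.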

CLH [1]: 42 µL/min/mg
clearance [2]: 12 mL/min/kg
EC50 [3]: 130 nM
AUC(0-inf) [4]: 0.64 µM·h
bioavailability [5]: 50%
half-life [6]: 40.8 min
clearance [7]: 49 mL/min/kg
CLint scaled at 0.1 µM [8]: 50 mL/min/kg
EC50 [9]: 0.41 nM
bioavailability [10]: 67%
clearance [11]: 6.6 mL/min/kg
bioavailability [12]: 24%
EC50 (fMet-Leu-Phe receptor): 400 nM
Compound: COc1cc(F)c([C@@H]2CNC(=O)[C@H]2NC(=O)Nc2ccccc2)c(F)c1 [BMS-986235]
Ratio EC50 (CHO): 80
Activity (Mus musculus): Active
inhibition in vivo at 1 mg/kg [13]: 88%
